Experiments:
Kidney [1] = test: Biodistribution in Sprague-Dawley rat kidney assessed per gram tissue wet weight at 300 umol/kg, sc after 1 hr; assay type: ADME, organism-based; details: in vivo
Kidney [2] = test: Biodistribution in Sprague-Dawley rat kidney assessed per gram tissue wet weight at 300 umol/kg, sc after 4 hrs; assay type: ADME, organism-based; details: in vivo
Rattus norvegicus [3] = test: Nephrotoxicity in Sprague-Dawley rat assessed as heavy vacuolized renal tubules at […] for 7 days by renal perfusion studies; assay type: toxicity, organism-based; details: in vivo, 168 h, in the assay text read “237 umol/kg” for “273 umol/kg”
Method in brief: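 Male Sprague–Dawley rats (200–250 g), fasted overnight, got 237 µmol/kg/dose po twice daily (474 µmol/kg/day) for 7 days and were fed about 3 h post-drug. Untreated age-matched rats were controls. One day post-drug, under pentobarbital, kidneys were perfusion-fixed with glutaraldehyde in Tyrode's buffer and embedded in TAAB. 500 nm sections were stained with toluidine blue and examined by light microscopy at 400×.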

Plasma [4] = test: Biodistribution in Sprague-Dawley rat plasma at 300 umol/kg, po after 2 hrs; assay type: ADME, organism-based; details: in vivo
Method in brief: (§1)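 Male Sprague–Dawley rats (250–350 g) got one 300 µmol/kg dose, po or sc. Vehicle was water or the monosodium salt (free acid plus 1 equiv NaOH). Three rats per time point were euthanized by CO2 at 1, 2 or 4 h. Plasma came from citrated cardiac blood; liver, kidney, heart and pancreas were removed. Drug levels were measured by HPLC with UV detection at 310 nm against linear calibration curves (detection limit 0.25 µM).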

Kidney [5] = test: Biodistribution in Sprague-Dawley rat kidney assessed per gram tissue wet weight at 300 umol/kg, po after 4 hrs; assay type: ADME, organism-based; details: in vivo; method in brief: as §1
Heart [6] = test: Biodistribution in Sprague-Dawley rat heart assessed per gram tissue wet weight at 300 umol/kg, po after 1 hr; assay type: ADME, organism-based; details: in vivo; method in brief: as §1
Sapajus apella [7] = test: Iron-clearing efficiency in iron-overloaded Cebus apella at 150 umol/kg, sc after 2 days relative to control; assay type: functional
Method in brief: (§2)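 Monkeys (Cebus apella, 3.5–4 kg) were iron-loaded to about 500 mg Fe/kg with iv iron dextran and rested at least 60 days. They then got one 150 µmol/kg dose, po or sc. Feces and urine were collected every 24 h from 4 days before to 5 days after dosing, and iron was measured by flame atomic absorption. Efficiency was the 2-day post-drug iron minus the 4-day pre-drug baseline, divided by theoretical output (2:1 ligand:iron); mean ± SEM.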

Pancreas [8] = test: Biodistribution in Sprague-Dawley rat pancreas assessed per gram tissue wet weight at 300 umol/kg, sc after 1 hr; assay type: ADME, organism-based; details: in vivo
Liver [9] = test: Biodistribution in Sprague-Dawley rat liver assessed per gram tissue wet weight at 300 umol/kg, po after 4 hrs; assay type: ADME, organism-based; details: in vivo; method in brief: as §1
Plasma [10] = test: Biodistribution in Sprague-Dawley rat plasma at 300 umol/kg, sc after 1 hr; assay type: ADME, organism-based; details: in vivo
Rattus norvegicus [11] = test: Iron-clearing efficiency in non-iron-overloaded Sprague-Dawley rat at 300 umol/kg, po after 24 hrs relative to control; assay type: functional
Method in brief: (§3)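 Male Sprague–Dawley rats (400–450 g), not iron-loaded and bile duct-cannulated, got one dose of 50, 150 or 300 µmol/kg po, or 300 µmol/kg sc. Vehicle was water or the monosodium salt. Bile was collected every 3 h for 24 h and urine at 24 h. Iron was measured by atomic absorption. Efficiency was treated minus control iron excretion, divided by theoretical output (2:1 ligand:iron), as a percent; mean ± SEM.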

Heart [12] = test: Biodistribution in Sprague-Dawley rat heart assessed per gram tissue wet weight at 300 umol/kg, po after 2 hrs; assay type: ADME, organism-based; details: in vivo; method in brief: as §1
Rattus norvegicus [13] = test: Toxicity in non-iron-overloaded Sprague-Dawley rat assessed as survival at 384 umol/kg/day, po after 10 days by non-renal perfusion protocol; assay type: organism-based; details: in vivo, 240 h
Method in brief: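 Non-iron-loaded male Sprague–Dawley rats (250–300 g) were fasted overnight and gavaged po once daily for 10 days at 384 µmol/kg/day. They were fed about 3 h postdose with 5 h food access, then fasted again. Survival was followed over the exposure. Euthanasia was 24 h after the last dose, with extensive tissue histopathology.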

Heart [14] = test: Biodistribution in Sprague-Dawley rat heart assessed per gram tissue wet weight at 300 umol/kg, sc after 4 hrs; assay type: ADME, organism-based; details: in vivo
Liver [15] = test: Biodistribution in Sprague-Dawley rat liver assessed per gram tissue wet weight at 300 umol/kg, sc after 2 hrs; assay type: ADME, organism-based; details: in vivo
Kidney [16] = test: Biodistribution in Sprague-Dawley rat kidney assessed per gram tissue wet weight at 300 umol/kg, sc after 2 hrs; assay type: ADME, organism-based; details: in vivo
Pancreas [17] = test: Biodistribution in Sprague-Dawley rat pancreas assessed per gram tissue wet weight at 300 umol/kg, po after 1 hr; assay type: ADME, organism-based; details: in vivo; method in brief: as §1
Rattus norvegicus [18] = test: Iron-clearing efficiency in non-iron-overloaded Sprague-Dawley rat bile assessed as iron excretion at 150 umol/kg, po; assay type: functional; method in brief: as §3
Pancreas [19] = test: Biodistribution in Sprague-Dawley rat pancreas assessed per gram tissue wet weight at 300 umol/kg, sc after 4 hrs; assay type: ADME, organism-based; details: in vivo
Rattus norvegicus [20] = test: Toxicity in non-iron-overloaded Sprague-Dawley rat assessed as survival at 63.3 umol/kg/day, po after 30 days by non-renal perfusion protocol; details: in vivo, 720 h
Kidney [21] = test: Biodistribution in Sprague-Dawley rat kidney assessed per gram tissue wet weight at 300 umol/kg, po after 2 hrs; assay type: ADME, organism-based; details: in vivo; method in brief: as §1
Pancreas [22] = test: Biodistribution in Sprague-Dawley rat pancreas assessed per gram tissue wet weight at 300 umol/kg, sc after 2 hrs; assay type: ADME, organism-based; details: in vivo
Rattus norvegicus [23] = test: Iron-clearing efficiency in non-iron-overloaded Sprague-Dawley rat at 300 umol/kg, sc after 24 hrs relative to control; assay type: functional; method in brief: as §3
Pancreas [24] = test: Biodistribution in Sprague-Dawley rat pancreas assessed per gram tissue wet weight at 300 umol/kg, po after 2 hrs; assay type: ADME, organism-based; details: in vivo; method in brief: as §1
Liver [25] = test: Biodistribution in Sprague-Dawley rat liver assessed per gram tissue wet weight at 300 umol/kg, sc after 1 hr; assay type: ADME, organism-based; details: in vivo
Liver [26] = test: Biodistribution in Sprague-Dawley rat liver assessed per gram tissue wet weight at 300 umol/kg, po after 1 hr; assay type: ADME, organism-based; details: in vivo; method in brief: as §1
Sapajus apella [27] = test: Iron-clearing efficiency in iron-overloaded Cebus apella at 150 umol/kg, po after 2 days relative to control; assay type: functional; method in brief: as §2
Rattus norvegicus [28] = test: Iron-clearing efficiency in non-iron-overloaded Sprague-Dawley rat at 50 umol/kg, po after 24 hrs relative to control; assay type: functional; method in brief: as §3
Plasma [29] = test: Biodistribution in Sprague-Dawley rat plasma at 300 umol/kg, sc after 4 hrs; assay type: ADME, organism-based; details: in vivo
Liver [30] = test: Biodistribution in Sprague-Dawley rat liver assessed per gram tissue wet weight at 300 umol/kg, po after 2 hrs; assay type: ADME, organism-based; details: in vivo; method in brief: as §1
Rattus norvegicus [31] = test: Iron-clearing efficiency in non-iron-overloaded Sprague-Dawley rat bile assessed as iron excretion at 300 umol/kg, po; assay type: functional; method in brief: as §3
Rattus norvegicus [32] = test: Iron-clearing efficiency in non-iron-overloaded Sprague-Dawley rat at 150 umol/kg, po after 24 hrs relative to control; assay type: functional; method in brief: as §3
Plasma [33] = test: Biodistribution in Sprague-Dawley rat plasma at 300 umol/kg, po after 1 hr; assay type: ADME, organism-based; details: in vivo; method in brief: as §1
Heart [34] = test: Biodistribution in Sprague-Dawley rat heart assessed per gram tissue wet weight at 300 umol/kg, sc after 1 hr; assay type: ADME, organism-based; details: in vivo
Liver [35] = test: Biodistribution in Sprague-Dawley rat liver assessed per gram tissue wet weight at 300 umol/kg, sc after 4 hrs; assay type: ADME, organism-based; details: in vivo
Plasma [36] = test: Biodistribution in Sprague-Dawley rat plasma at 300 umol/kg, po after 4 hrs; assay type: ADME, organism-based; details: in vivo; method in brief: as §1
Plasma [37] = test: Biodistribution in Sprague-Dawley rat plasma at 300 umol/kg, sc after 2 hrs; assay type: ADME, organism-based; details: in vivo
Heart [38] = test: Biodistribution in Sprague-Dawley rat heart assessed per gram tissue wet weight at 300 umol/kg, sc after 2 hrs; assay type: ADME, organism-based; details: in vivo
Kidney [39] = test: Biodistribution in Sprague-Dawley rat kidney assessed per gram tissue wet weight at 300 umol/kg, po after 1 hr; assay type: ADME, organism-based; details: in vivo; method in brief: as §1
Rattus norvegicus [40] = test: Iron-clearing efficiency in non-iron-overloaded Sprague-Dawley rat bile assessed as iron excretion at 50 umol/kg, po; assay type: functional; method in brief: as §3
Rattus norvegicus [41] = test: Toxicity in iron-overloaded Sprague-Dawley rat assessed as survival at 119 umol/kg/day, po after 30 days by non-renal perfusion protocol; assay type: organism-based; details: in vivo, 720 h
Heart [42] = test: Biodistribution in Sprague-Dawley rat heart assessed per gram tissue wet weight at 300 umol/kg, po after 4 hrs; assay type: ADME, organism-based; details: in vivo; method in brief: as §1

SMILES | Drug uptake (Kidney [1]) [nmol/g] | Drug uptake (Kidney [2]) [nmol/g] | Activity (Rattus norvegicus [3]) | Drug uptake (Plasma [4]) [nmol/g] | Drug uptake (Kidney [5]) [nmol/g] | Drug uptake (Heart [6]) [nmol/g] | Activity (Sapajus apella [7]) [%] | Drug uptake (Pancreas [8]) [nmol/g] | Drug uptake (Liver [9]) [nmol/g] | Drug uptake (Plasma [10]) [nmol/g] | Activity (Rattus norvegicus [11]) [%] | Drug uptake (Heart [12]) [nmol/g] | Drug uptake (Liver [15]) [nmol/g] | Drug uptake (Kidney [16]) [nmol/g] | Drug uptake (Pancreas [17]) [nmol/g] | Activity (Rattus norvegicus [18]) [%] | Drug uptake (Pancreas [19]) [nmol/g] | Drug uptake (Kidney [21]) [nmol/g] | Drug uptake (Pancreas [22]) [nmol/g] | Activity (Rattus norvegicus [23]) [%] | other results
COCCOCCOCCOc1ccc(C2=N[C@@](C)(C(=O)O)CS2)c(O)c1 | 252 | 34 | Non-toxic | 32 | 10 | 17 | 30.4 | 30 | 35 | 140 | 5.5 | 9 | 132 | 41 | 25 | >95 | 13 | 69 | 30 | 8.7 | Activity (Rattus norvegicus [13]): Non-toxic; Drug uptake (Heart [14]): 5 nmol/g; Activity (Rattus norvegicus [20]): Non-toxic; Drug uptake (Pancreas [24]): 9 nmol/g; Drug uptake (Liver [25]): 339 nmol/g; Drug uptake (Liver [26]): 159 nmol/g; Activity (Sapajus apella [27]): 25.4%; Activity (Rattus norvegicus [28]): 21.7%; Drug uptake (Plasma [29]): 5 nmol/g; Drug uptake (Liver [30]): 144 nmol/g; Activity (Rattus norvegicus [31]): >95%; Activity (Rattus norvegicus [32]): 11.2%; Drug uptake (Plasma [33]): 64 nmol/g; Drug uptake (Heart [34]): 35 nmol/g; Drug uptake (Liver [35]): 67 nmol/g; Drug uptake (Plasma [36]): 2 nmol/g; Drug uptake (Plasma [37]): 16 nmol/g; Drug uptake (Heart [38]): 9 nmol/g; Drug uptake (Kidney [39]): 114 nmol/g; Activity (Rattus norvegicus [40]): >95%
C[C@]1(C(=O)O)CSC(c2ccc(O)cc2O)=N1 [DEFERITRIN] | 179 | 27 | Toxic | 8 | 61 | 8 | 15.9 | 28 | 44 | 34 | 1.1 | 5 | 48 | 97 | 13 | >98 | 6 | 100 | 6 | 1.1 | Activity (Rattus norvegicus [41]): Non-toxic; Drug uptake (Heart [42]): 3 nmol/g; Drug uptake (Pancreas [24]): 9 nmol/g; Drug uptake (Liver [25]): 80 nmol/g; Drug uptake (Liver [26]): 131 nmol/g; Activity (Sapajus apella [27]): 16.8%; Drug uptake (Plasma [29]): 2 nmol/g; Drug uptake (Liver [30]): 73 nmol/g; Activity (Rattus norvegicus [31]): >98%; Activity (Rattus norvegicus [32]): 1.5%; Drug uptake (Plasma [33]): 31 nmol/g; Drug uptake (Heart [34]): 13 nmol/g; Drug uptake (Liver [35]): 25 nmol/g; Drug uptake (Plasma [36]): 5 nmol/g; Drug uptake (Plasma [37]): 13 nmol/g; Drug uptake (Heart [38]): 5 nmol/g; Drug uptake (Kidney [39]): 208 nmol/g

Reference: ChEMBL document CHEMBL1157468, “Design, synthesis, and testing of non-nephrotoxic desazadesferrithiocin polyether analogues” (J Med Chem, 2008)
